The values that follow come from ChEMBL document CHEMBL4325910, “Design and synthesis of rosiglitazone-ferulic acid-nitric oxide donor trihybrids for improving glucose tolerance” (Eur J Med Chem, 2019).

Molecules are shown by their SMILES. Calls of active or inactive are those of the source. The calls are words filed in the database; no cut-off is given here.

A short description of series [1]: Metabolic stability in simulated intestinal fluid at pH 6.8 measured after 16 hrs by HPLC analysis. The class given is ADME. The note with it: read-out: Stability. Summed up: (§1)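 Gastric fluid was 1% pepsin in water, pH 1.5. Intestinal fluid was 1% trypsin with 0.68% KH2PO4, pH 6.8. Compound (100 mM DMSO stock) was diluted 1:1000 into each, in triplicate. Incubation was at 37 °C for 0, 2, 4, 6, 16 or 24 h. Acetonitrile (3 volumes) stopped it, then HPLC at 254 nm.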

The nature of series [2]: Metabolic stability in simulated intestinal fluid at pH 6.8 measured after 24 hrs by HPLC analysis. The class given is ADME. The conditions noted are these: read-out: Stability. The method in brief: as §1
Series [3] is described as follows: Metabolic stability in simulated intestinal fluid at pH 6.8 measured after 6 hrs by HPLC analysis. The class given is ADME. The conditions noted are these: read-out: Stability. Summed up: as §1
Series [4] in a line: Metabolic stability in simulated intestinal fluid at pH 6.8 measured immediately after compound addition by HPLC analysis. The note with it: read-out: Stability. The class given is ADME. Summed up:
as §1

Series [5] deals with 3T3-L1. As to the kind of experiment: Induction of nitric oxide production in TNF-alpha-induced insulin resistant mouse 3T3L1 cells at 3 to 10 uM after 0.5 to 6 hrs in presence of nitric oxide scavenger C-PTIO by DAF-FM-2DA dye-based fluorescence assay. The series is classed as functional, cell-based. The method in brief: (§2)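 Insulin-resistant 3T3-L1 adipocytes (TNF-α 4 ng/mL, 4 days) were treated for varying times, with or without 20 μM C-PTIO. Vehicle was DMSO 0.1% or NaOH 10 μM. Cells were washed in KRP, loaded with 10 μM DAF-FM-2DA in pH 7.4 PBS at 37 °C for 30 min, and read at Ex/Em 485/515 nm. Three experiments.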

Series [6] in a line: Metabolic stability in simulated gastric fluid at pH 1.5 measured after 2 hrs by HPLC analysis. The class given is ADME. The conditions noted are these: read-out: Stability. Summed up: as §1
Series [7] is described as follows: Metabolic stability in simulated gastric fluid at pH 1.5 measured after 4 hrs by HPLC analysis. The class given is ADME. The note with it: read-out: Stability. The method in brief:
as §1

The nature of series [8]: Metabolic stability in simulated gastric fluid at pH 1.5 measured after 16 hrs by HPLC analysis. The class given is ADME. The note with it: read-out: Stability. Summed up: as §1
Series [9] can be described thus: Metabolic stability in human liver microsomes after 0.5 hrs in presence of NADPH by HPLC analysis. The series is classed as ADME, Microsome. The conditions noted are these: read-out: Stability. Summed up:
(§3)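 Compound (100 mM DMSO stock) was added in triplicate to 0.1 M phosphate buffer pH 7.4 with 3.3 mM MgCl2 and human liver microsomes, then preincubated 5 min at 37 °C. NADPH (1.3 mM stock) was added and incubation continued 0, 0.5, 1, 2 or 6 h. Acetonitrile quench, then HPLC at 254 nm.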

Series [10] is described as follows: Metabolic stability in human liver microsomes after 1 hrs in presence of NADPH by HPLC analysis. The class given is ADME, Microsome. The conditions noted are these: read-out: Stability. The method in brief:
as §3
Background: Microsomes from liver hold many membrane-bound enzymes, among them those of drug oxidation.

Series [11] relates to Mus musculus. As to the kind of experiment: Cardioprotective activity in db/db BKS.Cg-Dock7m +/+ Leprdb/J mouse assessed as decrease in serum TNF-alpha level at 27 umol/kg, po administered as daily dose via gavage treated for 18 days by ELISA. The class given is functional, organism-based. The method in brief: (§4)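 db/db mice were gavaged daily for 18 days in 0.5% CMC-Na, with vehicle-treated model and C57BL/6 control groups. Tail vein blood was collected and serum TNF-α and cTnI measured by commercial ELISA kits. Six individual experiments, mean ± SD, one-way ANOVA.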

The test system of series [12] is Mus musculus. As to the kind of experiment: Cardioprotective activity in db/db BKS.Cg-Dock7m +/+ Leprdb/J mouse assessed as decrease in serum cTnI level administered po as daily dose via gavage for 18 days by ELISA. The series is classed as functional, organism-based. Summed up: as §4
Series [13] has as its system Platelet. The series can be described thus: Antiplatelet activity in platelet rich plasma (unknown origin) assessed as inhibition of arachidonic acid-induced platelet aggregation at 0.05 mM relative to control. The class given is functional.
The subject of series [14] is Platelet. As to the kind of experiment: Antiplatelet activity in platelet rich plasma (unknown origin) assessed as inhibition of arachidonic acid-induced platelet aggregation at 0.1 mM relative to control. The class given is functional.
In series [15] the test system is Platelet. As to the kind of experiment: Antiplatelet activity in platelet rich plasma (unknown origin) assessed as inhibition of ADP-induced platelet aggregation at 0.8 mM relative to control. The class given is functional.
The test system of series [16] is Mus musculus. As to the kind of experiment: Antidiabetic activity in spontaneous db/db BKS.Cg-Dock7m +/+ Leprdb/J mouse assessed as decrease in fasting blood glucose level at 10 mg/kg, po administered as daily dose via gavage for 18 days measured on day 9 post last dose by glucometric analysis. The series is classed as functional, organism-based. Summed up:
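Male db/db mice (BKS.Cg-Dock7m +/+ Leprdb/J), 6 weeks old on purchase, randomized, n=8 per group. Dosed by gavage in 0.5% CMC-Na daily for 18 consecutive days. Vehicle-dosed db/db and C57BL/6 mice served as model and control. Fasting glucose was read by glucometer every three days. On day 12, after an overnight fast, 2 g/kg glucose was given orally. Blood glucose was read at 0–120 min and AUC calculated. Mean ± SEM.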

A short description of series [17]: Metabolic stability in Sprague-Dawley rat plasma after 0.5 hrs by HPLC analysis. The class given is ADME, cell-free. Summed up: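 Compound (100 μM final; 100 mM DMSO stock diluted 1:1000) was incubated in triplicate in SD rat plasma at 37 °C with shaking for 0–24 h. Acetonitrile (3 volumes) was added, samples centrifuged and supernatants run on HPLC. Gradient was ammonium acetate pH 3.5/acetonitrile, 1.0 mL/min, detection at 254 nm.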

Series [18] can be described thus: Toxicity in spontaneous db/db BKS.Cg-Dock7m +/+ Leprdb/J mouse assessed as reduction in serum hematocrit value at 27 umol/kg, po administered as daily dose via gavage treated for 18 days. The class given is organism-based. The conditions noted are these: in vivo, 432 h.
For series [19], the system named is Platelet. The series can be described thus: Antiplatelet activity in platelet rich plasma (unknown origin) assessed as inhibition of arachidonic acid-induced platelet aggregation at 2 mM relative to control. The series is classed as functional.
The test system of series [20] is Platelet. As to the kind of experiment: Antiplatelet activity in platelet rich plasma (unknown origin) assessed as inhibition of arachidonic acid-induced platelet aggregation at 4 mM relative to control. The class given is functional.
Series [21] concerns Platelet. As to the kind of experiment: Antiplatelet activity in platelet rich plasma (unknown origin) assessed as inhibition of ADP-induced platelet aggregation at 1 mM relative to control. The class given is functional.
Series [22] deals with Platelet. As to the kind of experiment: Antiplatelet activity in platelet rich plasma (unknown origin) assessed as inhibition of ADP-induced platelet aggregation at 2 mM relative to control. The series is classed as functional.
Series [23] deals with Platelet. As to the kind of experiment: Antiplatelet activity in platelet rich plasma (unknown origin) assessed as inhibition of ADP-induced platelet aggregation at 8 mM relative to control. The class given is functional.
Series [24] is described as follows: Toxicity in ICR mouse assessed mouse mortality at 5000 mg/kg, po administered as single dose via gavage treated on day 1 and measured daily up to 14 days. The class given is organism-based. The conditions noted are these: in vivo, 336 h. The method in brief: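 Mice of both sexes, 7 weeks old, were randomized and given one oral gavage dose on day 1. Dose levels were 500, 1000, 2000, 3000, 4000 or 5000 mg/kg, or 2000, 4000 and 5000 mg/kg, with n = 10 per group. Behaviour, health and mortality were checked daily for 14 days, and total deaths were counted on day 14. LD50 was calculated with 95% confidence limits.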

In series [25] the test system is 3T3-L1. As to the kind of experiment: Induction of nitric oxide production in TNF-alpha-induced insulin resistant mouse 3T3L1 cells at 10 uM after 0.5 to 6 hrs by DAF-FM-2DA dye based fluorescence assay. The series is classed as functional, cell-based. Summed up:
as §2

Series [26] relates to 3T3-L1. As to the kind of experiment: Inhibition of MDA level in TNF-alpha-induced insulin resistant mouse 3T3L1 cells 10 uM after 48 hrs. The class given is functional, cell-based. Summed up: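 3T3-L1 preadipocytes were differentiated, and mature adipocytes made insulin resistant with TNF-α (4 ng/mL) daily for 4 days. Cells were then treated in triplicate for 48 h, with or without 20 μM C-PTIO. Lysate GSH, SOD and MDA were measured with kits. Three experiments, mean ± SD.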

For `CCN(CC)/[N+]([O-])=N/OCOC(=O)/C=C/c1ccc(OC(=O)OCN2C(=O)SC(Cc3ccc(OCCN(C)c4ccccn4)cc3)C2=O)c(OC)c1` (stereo unspecified), the remaining at 16 h in series [1] was 85.8%; in series [8], 86.6%. The remaining at 24 h in series [2] is 75.5%. Further, in [3], the remaining at 6 h is 87.6%. For the same molecule, the remaining at 0 h in series [4] was 100%. For the same molecule, the outcome in the series with 3T3-L1 [5] was inactive. Also, in series [6], the remaining at 2 h is 99.8%. Further, the remaining at 4 h in series [7] was 97%. In addition, the remaining at 0.5 h in [9] was determined as 94.3%. Besides, the remaining at 1 h in series [10] was 89.9%. Further, the result in the series with Mus musculus [11] was Active. In addition, in the series on Mus musculus [12], the Activity entry was “Dose-dependent effect”. For the same molecule, the inhibition at 50 µM with Platelet [13] was 9.2%. For the same molecule, the inhibition at 100 µM with Platelet [14] was found to be 21.6%. Further, in the series with Platelet [15], the inhibition at 800 µM is 26.2%.

In the case of `CN(CCOc1ccc(CC2SC(=O)NC2=O)cc1)c1ccccn1` (stereo unspecified) [ROSIGLITAZONE], the outcome in the series with Mus musculus [16] was Active. In series [17], the Stability was determined as 20%. In addition, the Activity entry in [18] and in series [24] was “Toxic” each time. The inhibition at 2000 µM with Platelet [19] was found to be 28%; in the series on Platelet [22], 25.3%. Further, in the series with Platelet [20], the inhibition at 4000 µM turned out to be 42.2%. Further, the inhibition at 1000 µM in the series on Platelet [21] was 6.1%. Besides, the inhibition at 8000 µM with Platelet [23] was 64%. In the series on 3T3-L1 [25], the outcome was inactive. The inhibition result in the series on 3T3-L1 [26] was “Active”.

Broadly, the inhibition is the drop in the measured response relative to a control, in per cent.
